Data on one compound can be found in ChEMBL document CHEMBL3526105, “Cytochrome P450-mediated oxidative metabolism of abused synthetic cannabinoids found in K2/Spice: identification of novel cannabinoid receptor ligands” (Drug Metab Dispos, 2012).

Calls of active or inactive are those of the source. The calls are words filed in the database; no cut-off is given here.

Data set [1] can be described thus: Drug metabolism in human urine assessed as (1-(4-hydroxypentyl)-1H-indol-3-yl)(naphthalen-1-yl)methanone formation by LC-MS/MS analysis. Format: ADME, tissue-based. Summed up: (§1)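 Urine from suspected users (40 μl) incubated with or without β-glucuronidase (1.6 U/μl final) in 0.1 M sodium acetate pH 5.0, 60 min at 37°C with shaking. Analysed by positive-ESI LC-MS/MS against standards matrix-matched in blank pooled human urine, with confirmation by enhanced product ion spectra.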

Data set [2] concerns Liver microsome. The data set is described as follows: Drug metabolism in human liver microsomes assessed as (6-hydroxy-1-pentyl-1H-indol-3-yl)(naphthalen-1-yl)methanone formation at 10 uM after 20 mins by LC-MS/MS analysis. Format: ADME. Summed up: (§2)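 Pooled human liver microsomes (75 μg) incubated with 10 μM substrate in 0.1 M KPO4 pH 7.4 with NADPH-regenerating system at 37°C. Reaction stopped with ethanol, centrifuged. Analytes quantified by positive-ESI LC-MS/MS against standards matrix-matched in reaction mixture, with confirmation by SRM-triggered enhanced product ion spectra library matching.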
In general terms: Liver microsomes are vesicles of endoplasmic reticulum, rich in cytochrome P450 enzymes.

Data set [3] deals with Liver microsome. The data set is described as follows: Drug metabolism in human liver microsomes assessed as (5-hydroxy-1-pentyl-1H-indol-3-yl)(naphthalen-1-yl)methanone formation at 10 uM after 20 mins by LC-MS/MS analysis. Format: ADME. The method, boiled down: as §2
In data set [4] the test system is Liver microsome. The data set can be described thus: Drug metabolism in human liver microsomes assessed as (7-hydroxy-1-pentyl-1H-indol-3-yl)(naphthalen-1-yl)methanone formation at 10 uM after 20 mins by LC-MS/MS analysis. Format: ADME. The method, boiled down:
as §2

The nature of data set [5]: Drug metabolism in human urine assessed as 5-(3-(1-naphthoyl)-1H-indol-1-yl)pentanoic acid formation by LC-MS/MS analysis. Format: ADME, tissue-based. The method, boiled down: as §1
Data set [6] in a line: Drug metabolism in human urine assessed as (1-(5-hydroxypentyl)-1H-indol-3-yl)(naphthalen-1-yl)methanone formation by LC-MS/MS analysis. Format: ADME, tissue-based. The method, boiled down: as §1
The target in data set [7] is T1, Cytochrome P450 2E1 (Homo sapiens, UniProt P05181). The data set is described as follows: Drug metabolism assessed as human recombinant CYP2E1-mediated (1-(5-hydroxypentyl)-1H-indol-3-yl)(naphthalen-1-yl)methanone formation at 10 uM after 90 mins by LC-MS/MS analysis. To be noted: recombinant enzyme, 1.5 h. Format: ADME. The method, boiled down:
(§3)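 Recombinant human CYP2E1 or CYP3A4 (2 pmol) incubated with substrate at 10 μM final, dried from ethanol. Buffer 0.1 M KPO4 pH 7.4 with NADPH-regenerating system, which starts the reaction. 90 min at 37°C, triplicate, with no-substrate, no-protein and no-NADPH controls. Stopped with ethanol, centrifuged, and metabolites quantified by LC-MS/MS.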

Data set [8] deals with T1, Cytochrome P450 2E1. The data set is described as follows: Drug metabolism assessed as human recombinant CYP2E1-mediated 5-(3-(1-naphthoyl)-1H-indol-1-yl)pentanoic acid formation at 10 uM after 90 mins by LC-MS/MS analysis. The note with it: recombinant enzyme, 1.5 h. Format: ADME. Summed up:
as §3

Data set [9] has as its target T1, Cytochrome P450 2E1. The data set can be described thus: Drug metabolism assessed as human recombinant CYP2E1-mediated (1-(4-hydroxypentyl)-1H-indol-3-yl)(naphthalen-1-yl)methanone formation at 10 uM after 90 mins by LC-MS/MS analysis. Format: ADME. The note with it: recombinant enzyme, 1.5 h. Summed up:
as §3

The target in data set [10] is T2, Cytochrome P450 3A4 (Homo sapiens, UniProt P08684). The data set is described as follows: Drug metabolism assessed as human recombinant CYP3A4-mediated (1-(5-hydroxypentyl)-1H-indol-3-yl)(naphthalen-1-yl)methanone formation at 10 uM after 90 mins by LC-MS/MS analysis. The note with it: recombinant enzyme, 1.5 h. Format: ADME. Summed up:
as §3

For data set [11], the target named is T2, Cytochrome P450 3A4. The data set can be described thus: Drug metabolism assessed as human recombinant CYP3A4-mediated 5-(3-(1-naphthoyl)-1H-indol-1-yl)pentanoic acid formation at 10 uM after 90 mins by LC-MS/MS analysis. Format: ADME. The note with it: recombinant enzyme, 1.5 h. The method, boiled down: as §3
Data set [12] has as its target T2, Cytochrome P450 3A4. The data set can be described thus: Drug metabolism assessed as human recombinant CYP3A4-mediated (1-(4-hydroxypentyl)-1H-indol-3-yl)(naphthalen-1-yl)methanone formation at 10 uM after 90 mins by LC-MS/MS analysis. To be noted: recombinant enzyme, 1.5 h. Format: ADME. Summed up:
as §3

The next data set has as its target Cytochrome b5 (Homo sapiens, UniProt P00167). The data set can be described thus: Drug metabolism assessed as cytochrome b5 (unknown origin)-mediated (5-hydroxy-1-pentyl-1H-indol-3-yl)(naphthalen-1-yl)methanone formation at 10 uM after 90 mins by LC-MS/MS analysis in presence of oxidoreductase. To be noted: 1.5 h. Format: ADME.
A further data set has as its target Cannabinoid receptor 1 (Mus musculus, UniProt P47746). The data set can be described thus: Displacement of [3H]CP-55,940 from CB1 receptor in B6SJL mouse brain membrane after 90 mins by liquid scintillation spectrophotometric analysis. Format: cell membranes. Summed up: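 B6SJL mouse brain membranes (50 μg) with 0.2 nM [3H]CP-55,940 and competitor at 0.1 nM–10 μM. Buffer 5 mM MgCl2, 50 mM Tris, 0.05% BSA; 90 min at room temperature, triplicate. Nonspecific binding set with 10 μM WIN-55,212-2. Filtered on GF/B, washed with Tris/BSA, counted by scintillation. Specific binding given as % of vehicle.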
On the technique in general: In a radioligand displacement assay an active substance lowers the binding of a labelled ligand.

Data set [13] concerns the target Cannabinoid receptor 1 (Mus musculus) (UniProt P47746). The data set can be described thus: Activation of CB1 receptor in B6SJL mouse brain membrane assessed as [35S]-GTPgammaS binding at 10 uM after 30 mins by liquid scintillation spectrophotometric analysis. Format: functional, cell membranes. The method, boiled down:
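Mouse brain membrane homogenate (25 μg; whole B6SJL brains, pooled, Dounce-homogenised, spun 40,000g three times). Incubated with […], 0.1 nM [35S]GTPγS in 20 mM HEPES, 10 mM MgCl2, 100 mM NaCl, 20 U/l adenosine deaminase, 0.05% BSA, 30 min at 30°C, triplicate. Nonspecific binding with 10 μM unlabelled GTPγS. Stopped by GF/B filtration; filters counted by scintillation.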

For data set [14] the target is unchanged. The data set can be described thus: Activation of CB1 receptor in B6SJL mouse brain membrane assessed as [35S]-GTPgammaS binding at 10 uM after 30 mins by liquid scintillation spectrophotometric analysis in presence of O-2050. Format: functional, cell membranes.

T2 sequence (P08684 whole entry): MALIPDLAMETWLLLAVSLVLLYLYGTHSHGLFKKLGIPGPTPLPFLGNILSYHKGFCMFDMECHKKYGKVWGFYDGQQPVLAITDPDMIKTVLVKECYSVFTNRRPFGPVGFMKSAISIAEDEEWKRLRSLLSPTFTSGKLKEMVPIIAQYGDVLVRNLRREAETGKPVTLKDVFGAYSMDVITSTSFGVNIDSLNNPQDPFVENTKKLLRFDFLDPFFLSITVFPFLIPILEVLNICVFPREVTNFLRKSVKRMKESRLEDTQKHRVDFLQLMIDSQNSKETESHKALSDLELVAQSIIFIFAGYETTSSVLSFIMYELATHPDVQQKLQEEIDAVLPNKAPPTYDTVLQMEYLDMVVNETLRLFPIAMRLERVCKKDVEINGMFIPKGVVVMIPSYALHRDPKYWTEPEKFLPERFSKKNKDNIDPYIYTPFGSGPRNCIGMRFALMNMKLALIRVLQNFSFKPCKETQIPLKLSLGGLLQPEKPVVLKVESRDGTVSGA
T1 sequence (P05181 whole entry): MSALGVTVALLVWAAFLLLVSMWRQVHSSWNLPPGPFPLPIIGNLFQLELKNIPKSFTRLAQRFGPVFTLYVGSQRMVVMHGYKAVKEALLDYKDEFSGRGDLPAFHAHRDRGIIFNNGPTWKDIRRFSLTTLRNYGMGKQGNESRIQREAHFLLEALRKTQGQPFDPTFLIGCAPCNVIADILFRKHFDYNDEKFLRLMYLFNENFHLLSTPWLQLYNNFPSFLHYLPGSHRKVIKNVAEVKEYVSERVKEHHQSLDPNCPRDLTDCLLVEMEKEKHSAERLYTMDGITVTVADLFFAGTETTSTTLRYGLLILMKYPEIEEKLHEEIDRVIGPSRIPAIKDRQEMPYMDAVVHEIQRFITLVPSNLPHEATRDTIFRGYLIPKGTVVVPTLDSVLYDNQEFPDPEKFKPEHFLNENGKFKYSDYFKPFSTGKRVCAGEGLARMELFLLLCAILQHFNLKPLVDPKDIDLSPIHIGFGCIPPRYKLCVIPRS
Sequence of Cannabinoid receptor 1 (Mus musculus) (P47746 whole entry): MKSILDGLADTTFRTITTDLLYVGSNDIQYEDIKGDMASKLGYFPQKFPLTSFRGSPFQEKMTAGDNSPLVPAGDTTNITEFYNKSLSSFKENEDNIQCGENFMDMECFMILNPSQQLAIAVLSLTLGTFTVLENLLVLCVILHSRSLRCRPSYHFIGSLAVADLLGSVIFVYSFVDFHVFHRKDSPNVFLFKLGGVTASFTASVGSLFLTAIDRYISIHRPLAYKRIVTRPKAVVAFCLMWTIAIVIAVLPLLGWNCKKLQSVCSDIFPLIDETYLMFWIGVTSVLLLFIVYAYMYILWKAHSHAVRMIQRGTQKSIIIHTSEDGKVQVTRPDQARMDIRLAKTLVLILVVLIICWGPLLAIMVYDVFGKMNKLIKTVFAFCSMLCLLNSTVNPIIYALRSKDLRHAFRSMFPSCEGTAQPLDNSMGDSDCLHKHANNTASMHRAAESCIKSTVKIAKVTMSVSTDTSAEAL
Sequence of Cannabinoid receptor 1 (P47746 whole entry): as above
Sequence of Cytochrome b5 (P00167 whole entry): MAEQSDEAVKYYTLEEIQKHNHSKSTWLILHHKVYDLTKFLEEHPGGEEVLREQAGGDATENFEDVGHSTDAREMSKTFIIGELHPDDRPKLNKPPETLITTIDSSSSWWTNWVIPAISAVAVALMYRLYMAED

Take `CCCCCn1cc(C(=O)c2cccc3ccccc23)c2ccccc21`: the Drug metabolism result (in [1]; in the data set with Liver microsome [2]; in the data set with Liver microsome [3]; in the data set on Liver microsome [4]; in data set [5]; in [6]) was “metabolite_detected” in each case. For the same compound, the Drug metabolism result at Cytochrome P450 2E1 [7], at Cytochrome P450 2E1 [8], on Cytochrome P450 2E1 [9], at Cytochrome P450 3A4 [10], on Cytochrome P450 3A4 [11] and on Cytochrome P450 3A4 [12] was “metabolite_not_detected” throughout. Further, the Drug metabolism result on Cytochrome b5 is on record as “metabolite_detected”. Affinity on Cannabinoid receptor 1 was put at a Ki of 1.3 nM. In addition, the result in data set [13] was Active. For the same compound, the result in data set [14] was inactive.

As usually defined, the Ki is a measure of affinity in units of concentration, obtained from inhibition or displacement. Lower therefore signals higher affinity.
